T cell HTS: modulators of CD8 T cell-vesicle binding, primary screen, mouse 2C CD8+ T cells, flow cytometry; 2C CD8+ T cell-vesicle binding; stronger effect = lower value; response (vesicle binding), % at 7 µM; hit rate 0.068% among 330,000;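 active means response, share of CD8 T cells binding vesicles, and their 90th percentile fluorescence all below set limits, cut at about 80% in these data, passing the limit was not always enough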;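 further: values below 100% mean blocked vesicle binding to the CD8+ T cells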
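Incubation: binding step 1.5 h, 37 °C, antibody labelling 20 min, ice; system: murine 2C transgenic CD8+ T lymphocytes; technique: cytometric PE anti-B7-1 and Alexa647 anti-CD8 signals after 1% paraformaldehyde fixation; also added: QL9-charged Drosophila Ld/ICAM-1/B7-1 vesicles; control set: naked versus QL9-loaded vesicles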
Bfl-1 A1 inh: caspase 3/7 activation in MEF A1-2A-BIM cells, primary screen, A1 inhibitor project, cell-based, luminescence, HTS | AID 2462, 2010 | Caspase-Glo 3/7 luminescence, 3 h; percent of clofoctol response, vehicle zero | caspase activation, % (test concentration not listed) | hit rate 0.066% among 330,000;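 active means over half of replicate activation scores above 10%, or exactly half above 10 with the replicate mean above 10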
NALP3 yeast inh: NALP3 inflammasome inhibitors in reconstituted yeast, primary screen, luminescence, uHTS; Yeast reconstituted NLRP3/ASC/caspase-1, beta-gal luminescence, 24 h; inhibition, % at 10 µM; hit rate 0.39% among 330,000; AID 2825, 2010;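 active means inhibition of 50% or more; inactive means inhibition below 50%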;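 further: plate controls were induced DMSO wells for no effect and uninduced yeast grown without galactose for full effect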
NALP1 inh: NALP1 inflammasome inhibitors in reconstituted yeast, colorimetric, S. cerevisiae, triplicate retest. inhibition, % at 10 µM. hit rate 0.61% among 280,000. S. cerevisiae NALP1/ASC/caspase-1 growth, X-gal OD620, 72 h. AID 2071, 2009; in the data active means inhibition mostly above about 24%, no sharp cut-off; inactive means mostly below about 32%
NALP3 confirm: NALP3 inhibitors retested in yeast, confirmation, luminescence, single concentration; shares compounds with NALP3 yeast inh; yeast expressing human NALP3; inhibition, % at 10 µM; hit rate 81% among 1,300; in the data active means inhibition above about 48%
Casp1 ASC ctr: CASP1-PYCARD signaling inhibition in yeast, confirmatory test, counterassay for NLRP3 inhibitor program, one-dose. shares compounds with NALP3 yeast inh. yeast expressing Caspase-1-ASC, luminescence counter screen. inhibition, % at 10 µM. hit rate 66% among 1,000. AID 488784, 2010
NALP3 yeast rt: NALP3 inhibitors in yeast, repeat test, confirmation, luminescence, single concentration, retest; hit rate 53% among 1,000; AID 488794, 2010; shares compounds with NALP3 yeast inh; inhibition, % at 10 µM; yeast expressing human NALP3, luminescence read-out
* marks the source's active call; other numbers are inactive results; i = inactive; x = not tested or not shown. Compounds with a hit are over-represented: about 1% of the library has one in this group of screens. Unless noted, no stated cut-off is given here; in the data, active means inhibition above about 50%; inactive means the rest.

SMILES	T cell HTS	Bfl-1 A1 inh	NALP3 yeast inh	NALP1 inh	others
COc1ccc(C(=O)On2c(-c3ccc(Br)cc3)nc3ccccc3c2=O)cc1	151	0	62*	35	NALP3 confirm=86*;Casp1 ASC ctr=57*;NALP3 yeast rt=68*
O=C(CSc1ncn(-c2ccccc2)n1)Nc1ccc(Br)cn1	363	0	75*	12	NALP3 confirm=76*;Casp1 ASC ctr=69*;NALP3 yeast rt=50*
COc1ccc(N2CCN(CCNC(=O)c3c(C)cc(=O)oc3C)CC2)cc1	322	x	67*	28*	NALP3 confirm=80*;Casp1 ASC ctr=86*;NALP3 yeast rt=91*
c1ccc(-c2cc3c(ccc4nonc43)nn2)cc1	559	-6	-2	2
C[C@@]12C(=O)Nc3ccc(Br)cc3C(=O)N1[C@H]1c3ccccc3OC[C@@H]1[C@@H]2c1ccccc1	304	0	88*	x	NALP3 confirm=89*;Casp1 ASC ctr=90*;NALP3 yeast rt=74*
CCN1/C(=C/C=C/c2sc3ccccc3[n+]2CC)Sc2ccccc21	168	-1	43	x
CCCCN(CCCC)S(=O)(=O)c1ccc(NC(=O)CN2CCOCC2)cc1	381	1	16	41*
O=C(Nc1cccc(Cl)c1)N1CCc2ccccc2C1	425	-4	66*	2	NALP3 confirm=85*;Casp1 ASC ctr=74*;NALP3 yeast rt=75*
O=C1CCC(C(=O)Nc2ccccc2N2CCCC2)=NN1	860	0	16	x
Cn1c(COc2ccccc2O)[n+](C)c2ccccc21	146	1	1	-2
CN=c1oc2ccc(Cl)cc2cc1C(N)=O	234	0	51*	9	NALP3 confirm=46;Casp1 ASC ctr=17;NALP3 yeast rt=16
CCc1ccc(C(=O)NNc2ccc(C)c(Cl)c2)cc1	398	0	53*	9	NALP3 confirm=53*;Casp1 ASC ctr=46;NALP3 yeast rt=29
Cc1ccccc1C(=O)Nc1scc(-c2ccc(Br)cc2)c1C(=O)O	302	-1	68*	x	NALP3 confirm=77*;Casp1 ASC ctr=21;NALP3 yeast rt=28
Cc1noc(C)c1C(=O)Nc1nc(-c2cccs2)cs1	466	-8	39	x
COc1ccc(-c2cn3c4c(sc3n2)CCCC4)cc1	357	-3	52*	0	NALP3 confirm=61*;Casp1 ASC ctr=49;NALP3 yeast rt=45
CC(C)c1ccc2nc(SCC(=O)NCC3CCCO3)c(C#N)cc2c1 (stereo not given)	325	0	-4	17
CCc1ccc(S(=O)(=O)NCc2cn3ccccc3n2)s1	603	0	-3	38*
COc1ccc(CCNC(=O)c2cccc(-n3cnnn3)c2)cc1	699	-1	1	x
O=C(NC1CCCCC1)c1noc2c1CCCCC2	600	-3	51*	52	NALP3 confirm=67*;Casp1 ASC ctr=54*;NALP3 yeast rt=50
Cc1ccsc1C(=O)OC(C)C(=O)NC1CCCCC1C (stereo not given)	x	x	21	x
COc1cc(C2NC(=O)NC(c3ccccc3)=C2C(C)=O)ccc1OCC#N (stereo not given)	280	0	2	x
CCOC(=O)N=Nc1c2ccccc2c2nc3no[nH]c3nc12	x	x	86*	-8	NALP3 confirm=92*;Casp1 ASC ctr=72*;NALP3 yeast rt=62*
CCc1noc(C)c1C(=O)Nc1nc2c(F)cc(F)cc2s1	311	-14	72*	x	NALP3 confirm=76*;Casp1 ASC ctr=79*;NALP3 yeast rt=67*
O=C(CSc1nnc(CNC(=O)c2ccco2)o1)Nc1ccc(Br)cc1	207	0	9	8
O=C(Nc1cnccn1)c1ccc(F)cc1Cl	173	2	15	18
SMILES	T cell HTS	Bfl-1 A1 inh	NALP3 yeast inh	NALP1 inh	others
CCC(=O)Nc1ccc(Cl)c(NC(=O)c2cccnc2)c1	622	0	13	9
COc1ccc2cnn(-c3ccc(OC(F)(F)Cl)cc3)c(=O)c2c1OC	410	1	20	17
Cc1cnc(NC(=O)c2cc3ccccc3o2)s1	109	-10	37	6
CC1CCc2nc3sc4c(c3c(N)c2C1)CCCC4 (stereo not given)	832	-1	59*	74*	NALP3 confirm=-22
OC(c1ccc(Cl)cc1)c1nccc2ccccc12 (stereo not given)	173	0	58*	12	NALP3 confirm=67*;Casp1 ASC ctr=65*;NALP3 yeast rt=47
CCN(CC)S(=O)(=O)c1ccc2[nH]cc(C(=O)NCCCN3CCCCC3)c(=O)c2c1	361	0	-1	23
COc1ccc(C(=O)Nc2nnc(SCC(=O)NCc3ccco3)s2)c(OC)c1	247	-1	21	-5
CC1CC(C)(C)N(C(=O)CN2C(=O)c3ccccc3C2=O)c2ccccc21 (stereo not given)	207	0	52*	-45	NALP3 confirm=10
Clc1ccc(-n2nnnc2Sc2ncnc3sccc23)cc1	480	0	64*	x	NALP3 confirm=74*;Casp1 ASC ctr=94*;NALP3 yeast rt=76*
Cc1c(C(=O)Nc2cccc(F)c2)cnn1-c1ccccc1	201	-3	55*	9	NALP3 confirm=72*;Casp1 ASC ctr=71*;NALP3 yeast rt=64*
Cc1ccc(O)c(N=Nc2nccs2)c1	306	-1	90*	x	NALP3 confirm=91*;Casp1 ASC ctr=99*;NALP3 yeast rt=96*
C=CCOc1ccccc1CN1CCC(Oc2ccc(C(=O)N3CCCCC3)cc2)CC1	484	1	10	16
Cn1nc(C(C)(C)C)c([N+](=O)[O-])c1C(=O)NC1CCCCC1	290	1	3	20
Cc1ccc(C(=O)Cn2cnc3ccccc3c2=O)cc1	221	0	52*	0	NALP3 confirm=64*;Casp1 ASC ctr=34;NALP3 yeast rt=46
CCSc1nnc(NC(=O)c2ccccc2C)s1	412	-8	57*	6	NALP3 confirm=48
O=S(=O)(NCc1ccccc1)NCc1ccc(Cl)cc1Cl	0	0	9	33
CCCn1c(N)c(N(CCOC)C(=O)c2cc(S(=O)(=O)N3CCCCCC3)ccc2OC)c(=O)[nH]c1=O	380	0	13	21
CC(=O)Nc1cccc(-c2nc3ccccc3s2)c1	242	0	54*	4	NALP3 confirm=46
CCc1noc(C)c1C(=O)Nc1ccc(C(F)(F)F)cc1	233	-1	50*	15	NALP3 confirm=62*;Casp1 ASC ctr=49;NALP3 yeast rt=46
Cc1ccc(N(CC(O)CN2CCCCC2)S(=O)(=O)c2ccccc2)cc1 (stereo not given)	i	0	-11	4
Cn1c(Cl)c(C(=O)Nc2ccccc2)c2ccccc21	328	0	60*	0	NALP3 confirm=82*;Casp1 ASC ctr=56*;NALP3 yeast rt=51*
COc1ccc(-c2csc(NC(=O)c3ccc(C(C)(C)C)cc3)c2C(=O)O)cc1	661	0	87*	x	NALP3 confirm=86*;Casp1 ASC ctr=95*;NALP3 yeast rt=86*
CCc1ccc(C(=O)NNc2cc(Cl)ccc2Cl)cc1	317	0	65*	6	NALP3 confirm=66*;Casp1 ASC ctr=61*;NALP3 yeast rt=60*
